Compound activity: PubChem, several laboratories
Hits are enriched below; roughly 2.2% of the tested compounds scored in any of these assays.
APP 5'UTR act: activates APP 5'UTR luciferase reporter; SH-SY5Y APP 5'UTR luciferase reporter, luminescence; zero percent = DMSO vehicle wells; activation, % at 2 µM; actives 1% (n = 190,000);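 active = activation above a set limit, based on mean plus 3 SD of controls, cut at about 140% in these data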
FLuc inh counter: Photinus pyralis luciferase inhibition counter-screen; actives 1.5% (n = 200,000); ATPLite firefly luciferase biochemical luminescence, 10 min; P08659; inhibition, % at 10 µM;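 active = inhibition above about 50% when tested at 10 µM, limit read from the data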
Target sequence (P08659 whole entry, looked up): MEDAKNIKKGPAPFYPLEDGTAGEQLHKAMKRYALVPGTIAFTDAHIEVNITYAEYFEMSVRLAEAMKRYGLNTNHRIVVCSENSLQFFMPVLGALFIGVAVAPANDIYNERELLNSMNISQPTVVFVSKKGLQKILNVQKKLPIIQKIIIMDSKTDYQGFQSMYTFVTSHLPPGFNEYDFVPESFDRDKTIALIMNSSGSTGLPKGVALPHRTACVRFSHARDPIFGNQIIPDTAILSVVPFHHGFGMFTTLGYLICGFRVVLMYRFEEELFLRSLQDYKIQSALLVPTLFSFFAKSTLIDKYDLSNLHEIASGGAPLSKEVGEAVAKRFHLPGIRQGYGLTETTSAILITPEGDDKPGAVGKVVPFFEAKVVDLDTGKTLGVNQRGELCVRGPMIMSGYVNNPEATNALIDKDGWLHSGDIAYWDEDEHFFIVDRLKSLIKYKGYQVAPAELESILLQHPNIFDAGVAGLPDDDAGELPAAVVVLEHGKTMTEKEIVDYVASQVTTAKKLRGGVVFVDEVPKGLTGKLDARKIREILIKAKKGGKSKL
C8 TRAIL sens: sensitizes caspase-8 expressing cells to TRAIL. actives 1% (n = 360,000). inhibition (viability loss, TRAIL sensitization), % at 10 µM. NB7+C8 cells + TRAIL, ATPlite viability luminescence;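 active = compounds causing at least 50% loss of cell viability in the single-dose screen, relative to plate controls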
FLuc stim CS: affects firefly luciferase, flagging false hits in luciferase stimulation screens. P08659. ATPlite luciferase biochemical, luminescence, 10 min; 0 = ATP-free wells, 1 = DMSO control. activation factor at 10 µM. 200,000 tested, under 10 active;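 active = luciferase activation factor, scaled between plate controls, of at least 2 with compound at 10 µM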
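Assay system – cell-free luciferase reagent · Medium – PBS-based ATP solution · Dosing – test compounds dosed from 2 mM stocks in 100% DMSO · Timing – 10 min, room temperature · Technique – light output (luminescence) · Measure – luminescence gain marking luciferase activators · Controls – No-ATP low control, compound-free enzyme-plus-ATP high control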
NF-kB neuron act: compounds increasing NF-kB expression in human neuronal cells; fold change at 12.5 µM; actives 1.6% (n = 190,000); AID 1239; NF-kB reporter expression; hits give high values; in the data active = fold change above about 3.3
PPC-1+TRAIL kill: kills PPC-1 cancer cells in the presence of TRAIL; PPC-1 cells + TRAIL, ATPLite viability luminescence; cell killing (% activity), % at 4 µM or 5 µM; actives 0.41% (n = 220,000); AID 1443;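 active = cell killing above 50% in the first pass at 4 µM, then a duplicate retest at 5 µM averaging 50% or more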;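 also: plate controls were cells with TRAIL plus DMSO for no effect and medium-only wells lacking cells for full effect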
* = called active by the depositor; / = no result given.

SMILES | APP 5'UTR act | FLuc inh counter | C8 TRAIL sens | FLuc stim CS | NF-kB neuron act | PPC-1+TRAIL kill
COCCn1c(C)cc(C(=O)Cn2nc(C(=O)O)c3ccccc3c2=O)c1C | 44 | 91* | 64* | 0.1 | 1.7 | 17
Cc1noc(C(=O)Nc2cc(Cl)ccc2O)c1Cl | / | / | 6 | / | / | /
CCCCNc1c(-c2cccnc2)nc2nc(C)cc(C)n12 | / | / | -13 | / | / | /
COC(=O)C[C@H]1C[C@H]2c3cc(NS(=O)(=O)c4cccc(OC)c4)ccc3O[C@H]2[C@@H](CO)O1 | / | / | -4 | / | / | /
CCOC(=O)C1=CCN(S(=O)(=O)c2ccc(C)cc2)C1c1cccc(Cl)c1 (centres undefined) | / | / | -2 | / | / | /
Cc1cc2[nH]c3c4ccccc4nc(C)c3c2cc1C | / | / | 83* | / | / | /
O=C(Nc1ccccc1O)c1ccc(NS(=O)(=O)c2cccc3cccnc23)cc1 | 47 | -2 | 1 | 1 | 12* | 19
CCC(=O)c1c(OCc2ccccc2)ccc2c(C)cc(=O)oc12 | -3 | -5 | / | 1.1 | 3.4* | 6
CC(C)C[C@H]1CN(CCCC[C@H]2CNC(=O)C(=O)N2CCC2CCCCC2)C(=O)C(=O)N1CCc1ccccc1 | / | / | 11 | / | / | /
O=C1/C(=N\S(=O)(=O)c2cccs2)C([n+]2cccc(Cc3ccccc3)c2)=C([O-])c2ccccc21 | / | / | 48* | / | / | 30
O=C(NCCCCCCNC(=O)OCc1ccccc1)OCc1ccccc1 | / | / | 4 | / | / | /
Cc1ccc([N+](=O)[O-])cc1N=Nc1c(C)[nH]n(C(N)=S)c1=O | / | / | -19 | / | / | /
CNS(=O)(=O)c1cccc(C(=O)OCC(=O)c2cc(C)n(CC3CCCO3)c2C)c1 (centres undefined) | / | / | 62* | / | / | /
CCCCOC(=O)Nc1ccc(N2CCCCC2)cc1 | 103 | 42 | 18 | 0.6 | 6.1* | 25
O=c1[nH]c(N/N=C/c2ccc(O)cc2)nc2ccccc12 | 134 | 56* | 17 | 0.4 | 2.9 | 8
COc1ccc(/C=N/NC(=O)COc2ccccc2-c2ccccc2)cc1 | -97 | -2 | 5 | 1 | 5.3* | -2
Cn1cc(Cl)c(C(=O)Nc2nc3ccccc3s2)n1 | 146* | 61* | 34 | 0.4 | 4.4* | 18
COC(=O)c1cc(-c2c(C)nn(-c3ccccc3)c2C)n[nH]1 | 2 | 0 | -9 | 1 | 5.9* | 42
C/C(=N\NC(=O)c1cc(-c2ccco2)nc2ccccc12)c1cccnc1 | 14 | 53* | 8 | 0.5 | 1.1 | 16
O=C(Oc1ccccc1C(=O)Nc1ccccc1)c1ccccc1Br | -59 | -2 | 50 | 1 | 3.7* | 21
Cc1ccc(Nc2nc(-c3ccc(O)c(O)c3)cs2)nc1 | -6 | 19 | / | 0.8 | 9.4* | 0
O=C(/C=C/c1ccccc1Br)c1ccc2c(c1)OCO2 | / | / | -18 | / | / | /
O=C(O)c1ccc(/C=N/Nc2nc3ccccc3[nH]2)cc1 | / | / | -5 | / | / | -4
COc1ccccc1-c1nnc(-c2ccc(N3CCOCC3)cc2)o1 | 26 | 28 | 1 | 0.7 | 1.1 | 14
CCOc1ccc2nc(NC(=O)Nc3cccs3)sc2c1 | 216* | 67* | 46 | 0.3 | 9.5* | 10
SMILES | APP 5'UTR act | FLuc inh counter | C8 TRAIL sens | FLuc stim CS | NF-kB neuron act | PPC-1+TRAIL kill
O=C(c1[nH]c(C(F)(F)F)nc1-c1ccccc1)N1CCC(Cc2ccccc2)CC1 | / | / | -2 | / | / | /
Cc1ccc(C(=O)Nc2nnc(C)s2)cc1 | 86 | 58* | 48 | 0.4 | 2.8 | 18
O=C(Nc1cc(Cl)cc(Cl)c1)c1cnn2cccnc12 | -7 | -3 | 3 | 1 | 1.3 | -1
COC1=CC(C)C2CC3OC(=O)CC4C(C)=C(OC)C(=O)C(C2(C)C1=O)C34C (centres undefined) | / | / | -13 | / | / | /
COc1ccc(C(C#N)N2N=C(C)CC2c2ccccc2)cc1 (centres undefined) | / | / | -16 | / | / | /
CC1(Cc2ccc(F)c(Cl)c2)C(=O)Nc2c(Cl)cccc21 (centres undefined) | / | / | 2 | / | / | /
Cn1c(=O)n(C)c2cc3[nH]cnc3cc21 | / | / | -12 | / | / | /
COCCn1c(C)cc(C(=O)CSc2nnc3ccccn23)c1C | / | 29 | 16 | 0.7 | 0.67 | 18
O=C(COc1ccccc1-c1ccccc1)N/N=C/c1cccc2ccccc12 | -95 | -11 | -8 | 1.1 | 4.1* | -4
